Compound activity as filed in PubChem BioAssay.
Most compounds without a hit are left out; they make up all but 2.1% or so of the library.
GSK3 alpha inh = human GSK-3 alpha kinase inhibition | 320,000 tested, 0.1% active | ADP-Glo luminescence, 60 min | inhibition, % at 10 µM | AID 2650;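 active = more than half of replicates show inhibition above 20%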;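 note: GST-tagged GSK-3 alpha with peptide substrate and 25 µM ATP; 0% = DMSO neutral wells and 100% = GW8510 positive control wells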
STK33 inh = inhibitors of human STK33 kinase; Q9BYT3; purified STK33, MBP phosphorylation, ADP-Glo luminescence; inhibition, % at 10 µM; 320,000 tested, 0.073% active;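 active = inhibition at or above 25%, using the most active replicate where run in duplicate; inactive = inhibition below 25%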
Target sequence (Q9BYT3 whole entry, looked up): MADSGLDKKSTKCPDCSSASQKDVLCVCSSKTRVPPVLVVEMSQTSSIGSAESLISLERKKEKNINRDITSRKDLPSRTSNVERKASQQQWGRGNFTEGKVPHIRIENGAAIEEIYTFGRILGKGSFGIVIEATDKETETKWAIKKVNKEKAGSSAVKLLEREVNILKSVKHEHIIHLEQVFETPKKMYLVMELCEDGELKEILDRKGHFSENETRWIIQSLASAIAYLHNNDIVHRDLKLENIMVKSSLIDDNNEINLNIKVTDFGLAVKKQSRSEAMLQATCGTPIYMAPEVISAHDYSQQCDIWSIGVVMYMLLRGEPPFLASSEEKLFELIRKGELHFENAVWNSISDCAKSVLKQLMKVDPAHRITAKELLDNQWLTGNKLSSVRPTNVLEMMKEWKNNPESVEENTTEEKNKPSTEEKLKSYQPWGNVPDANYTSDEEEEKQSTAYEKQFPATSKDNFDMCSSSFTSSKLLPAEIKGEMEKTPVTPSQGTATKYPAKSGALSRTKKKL
GSK3B inh = inhibitors of human GSK3beta kinase. 300,000 tested, 0.038% active. activity score (negative = inhibition), % at 10 µM. GST-GSK3beta kinase, ADP-Glo luminescence, 60 min; active compounds read low. P49841;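 active = more than half of replicate wells score below -50%, meaning over 50% inhibition versus plate controls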;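 note: 0% = median DMSO wells and -100% = median GW8510 positive control wells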
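test system = GST-tagged human GSK3beta kinase, cell-free | reagent = 25 µM ATP with peptide substrate | dosing = one dose of 10 µM per compound | schedule = 60 min reaction, RT | detection = luminescent ADP-Glo measurement of ADP formed | control set = DMSO neutral wells and GW8510 at 20 µM as positive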
MEKK2mut PB1 HTS = signal of MEK5 binding to mutant human MEKK2 PB1 domain; percent response, % at 10 µM; bead flow cytometry, Alexa488-MEK5 binding to MEKK2 mutant; 290,000 tested, 0.35% active; in the data active = percent response above about 24%, passing the limit was not always enough
MEKK2 WT-MEK5 = raises or lowers MEK5 binding to wildtype human MEKK2 PB1 domain; Q9Y2U5; bead flow cytometry, Alexa488-MEK5 binding to MEKK2 WT; actives lie on both sides; binding response (% of control), % at 10 µM; 290,000 tested, 1.1% active; in the data active = binding response below about 67% or above about 130%
MEKK3 PB1 HTS = MEKK3-MEK5 PB1 interaction, increase or decrease | Q99759 | binding response (% of control), % at 10 µM | bead-based flow cytometry, Alexa488-MEK5 binding to MEKK3; actives lie on both sides; 0 = blocked by unlabeled MEK5, 100 = vehicle | AID 1529 | 290,000 tested, 1.4% active;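 active = binding response more than 3 SD above or below the average of its plate-row segment, actives on both sides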;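 note: Alexa488 bead fluorescence after subtracting the streptavidin-only scavenger bead signal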
MEKK2wt confirm = raises or lowers MEK5 binding to wildtype human MEKK2, retest; shares compounds with MEKK3 PB1 HTS; bead flow cytometry, Alexa488-MEK5 binding to MEKK2 WT; actives lie on both sides; binding response (% of control), % at 10 µM; 5,900 tested, 2.4% active; in the data active = binding response below about 16% or above about 210%; inactive = in between
MEKK2mut-MEK5 = signal of MEK5 binding to mutant human MEKK2, retest. shares compounds with MEKK3 PB1 HTS. bead flow cytometry, Alexa488-MEK5 binding to MEKK2 mutant. percent response, % at 10 µM. 5,900 tested, 2% active; in the data active = percent response mostly above about 71%, no sharp cut-off; inactive = mostly below about 38%;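 note: higher means compound restores mutant binding toward wildtype level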
MEKK3-MEK5 inh = confirmation of inhibitors of MEK5 binding to human MEKK3. shares compounds with MEKK3 PB1 HTS. bead flow cytometry, Alexa488-MEK5 binding to MEKK3; active compounds read low. binding response (% of control), % at 10 µM. 5,900 tested, 1.8% active;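 active = binding response below 72% of control, or above a set upper limit, though filed actives all read lower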;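 note: 100% = DMSO only wells and 0% = binding blocked by excess unlabeled MEK5; lower values mean stronger disruption of MEK5 binding to MEKK3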
* marks the source's active call; other numbers are inactive results; / = not tested or not shown; [ ] = remark or other dose.

SMILES | GSK3 alpha inh | STK33 inh | GSK3B inh | MEKK2mut PB1 HTS | MEKK2 WT-MEK5 | MEKK3 PB1 HTS | MEKK2wt confirm | MEKK2mut-MEK5 | MEKK3-MEK5 inh
O=C(Nc1nnc(-c2ccc3c(c2)CCCC3)o1)c1ccc(Cl)cc1Cl | -1 | 1 | -1 | 1 | 104 | 103 | / | / | /
O=C(NC1CCCC1)C(c1cccnc1)N(C(=O)c1csnn1)C1CCCC1 (stereo not given) | 2 | -3 | 5 | 3 | 104 | 75*[inhibitor] | 101 | 1 | 101
Cc1ccc([N+](=O)[O-])c(OCCCN2CCCCCC2)c1 | -3 | -2 | 0 | 66* | 169* | 99 | 130 | 16 | 104
CCOc1ccc(OCC)c(S(=O)(=O)n2ccnc2C)c1 | -2 | -1 | -3 | 25* | 121 | 115 | 92 | -6 | 97
CN(C)CC(CCC(CN(C)C)C(O)(c1ccccc1)c1ccccc1)C(O)(c1ccccc1)c1ccccc1 (stereo not given) | / | / | 4 | 21 | 149* | 108 | 161 | 45 | 117
COc1ccc(N2CCN(C(C)C(=O)N3CCCC3)CC2)cc1 (stereo not given) | 0 | 1 | 0 | -2 | 101 | 101 | / | / | /
COc1cc(-c2nnn(CC(=O)NC3CCS(=O)(=O)C3)n2)ccc1OCc1ccccc1 (stereo not given) | -4 | 0 | 2 | -24 | 0.0*[inhibitor] | 0.0*[inhibitor] | 105 | 1 | 106
Cc1ccc2nc(N(CCN(C)C)C(=O)c3ccc4ccccc4c3)sc2c1 | -1 | 0 | 1 | 14 | 130 | 105 | / | / | /
COc1ccc(-c2nnc(-c3ccc(N(C)C)cc3)o2)cc1 | 5 | 7 | 2 | 1 | 101 | 98 | / | / | /
COc1cc(NC(=O)Cc2ccc([N+](=O)[O-])cc2)c(C(=O)O)cc1OC | -3 | 4 | 0 | -2 | 92 | 95 | / | / | /
Cc1ccc(S(=O)(=O)N2CCOCC2)cc1C(=O)c1nccn1C | 0 | -1 | 2 | 4 | 108 | 105 | / | / | /
COc1ccc(OC)c2sc(N(CCN(C)C)C(=O)/C=C/c3cccs3)nc12 | 7 | 6 | 2 | 2 | 109 | 101 | / | / | /
Cc1cc(C)c(C#N)c(Cl)n1 | -2 | -1 | -22 | 0 | 107 | 149* | 105 | 1 | 103
CC(C)c1nnc(NC(=O)C2CCCN2C(=O)Nc2ccc(F)cc2)s1 (stereo not given) | -1 | 0 | 2 | 4 | 103 | 99 | / | / | /
CC(NCc1cccc(OCc2ccccc2)c1)C(O)c1ccccc1 (stereo not given) | 1 | 0 | 0 | 12 | 119 | 100 | / | / | /
Cc1ccc(C(=O)Oc2cccc(NC(=O)c3ccccc3)c2)cc1C | -2 | -1 | -1 | -2 | 93 | 93 | / | / | /
O=S(=O)(c1ccc(F)cc1)c1nc(-c2ccco2)oc1Nc1ccc(F)cc1 | -2 | -1 | -1 | 0 | 105 | 137* | 94 | -4 | 98
CC(C)(Cc1ccc(O)cc1)NC(=O)CC(=O)N=Nc1c(O)[nH]c2ccc(Br)cc12 | 0 | 0 | 1 | 40 | 108 | 21*[inhibitor] | 106 | 9 | 105
Cc1cccc(NC(=O)COC(=O)c2cc(C)oc2C)c1 | -2 | -1 | -2 | 4 | 114 | 129* | 105 | 2 | 103
O=C(Nc1nc2ccsc2c(=O)s1)c1ccco1 | 0 | 0 | -1 | -29 | 86 | 80 | / | / | /
COC(=O)CC1Oc2ccc(C)cc2NC1=O (stereo not given) | -2 | -1 | 2 | -17 | 19*[inhibitor] | 16*[inhibitor] | 105 | 0 | 100
O=C(CCCc1ccccc1)NCc1ccc(Cl)cc1 | -3 | -1 | 2 | 7 | 112 | 103 | / | / | /
Cc1c(C)[n+](=O)c(-c2cccs2)c(C)n1[O-] | 5 | 0 | 1 | -9 | 0.0*[inhibitor] | 1.0*[inhibitor] | 98 | -6 | 103
CCN1CCC(NC(=O)Nc2cc(Cl)ccc2OC)CC1 | 0 | -1 | 0 | -6 | 97 | 95 | / | / | /
CCCOc1ccc(C(=O)CCC(=O)OCC(=O)Nc2ccc(Oc3ccccc3)cc2)cc1 | 0 | -1 | 3 | 71* | 147* | 110 | 112 | 3 | 108
SMILES | GSK3 alpha inh | STK33 inh | GSK3B inh | MEKK2mut PB1 HTS | MEKK2 WT-MEK5 | MEKK3 PB1 HTS | MEKK2wt confirm | MEKK2mut-MEK5 | MEKK3-MEK5 inh
CC(C)=CCN1CCN(Cc2c(C)nn(C)c2Cl)CC1CCO (stereo not given) | -2 | 0 | 2 | -7 | 91 | 105 | / | / | /
COc1ccc(NC(=O)C2C(=O)NC3(C)CC2c2ccccc2O3)cc1 (stereo not given) | -3 | -1 | -2 | -8 | 96 | 88 | / | / | /
Cc1ccc2nsnc2c1NC(=O)c1cccc([N+](=O)[O-])c1 | 9 | 0 | 3 | 1 | 110 | 134* | 93 | -3 | 93
CSCC[C@H](NC(=O)c1cc([N+](=O)[O-])ccc1Cl)c1nc2ccccc2[nH]1 | 20 | 2 | 2 | 1 | 109 | 143* | 97 | 3 | 100
COc1ccc2c(c1)c(C(=O)N/N=C/c1ccc(OC)c(OC)c1)c(C)n2C | / | / | 3 | 0 | 108 | 152* | 97 | -8 | 97
CCn1cc(C(=O)NCCc2ccc(OC)cc2)c(=O)c2ccc(C)nc21 | -6 | -1 | -3 | 4 | 100 | 99 | / | / | /
CN(C)CCCN(C(=O)COc1ccc(Cl)cc1)c1nc2cc3c(cc2s1)OCO3 | 0 | 0 | -1 | 35* | 179* | 107 | 176 | 41 | 109
Cc1ccc2[nH]c(=O)c(CN(CCCN(C)C)C(=O)Nc3ccc(F)cc3)cc2c1 | -6 | 0 | 2 | 3 | 108 | 102 | / | / | /
S=C1NC[C@H](c2ccccc2)N1CCCCC1CCCCC1 | 14 | 9 | 1 | 1 | 85 | 92 | / | / | /
CCCC(c1nnnn1CCOC)N1CCN(Cc2ccccc2)CC1 (stereo not given) | -1 | -1 | 2 | 2 | 100 | 108 | / | / | /
O=S(=O)(c1ccc(F)cc1)N1CCN(c2ncccn2)CC1 | -4 | -2 | -2 | 28 | 118 | 134* | 108 | 10 | 109
O=C(CSc1n[nH]c(=O)n1-c1ccc2c(c1)OCCO2)Nc1ccccc1 | 13 | 1 | 1 | -2 | 98 | 102 | / | / | /
CCN(C(=O)CSc1nncn1-c1ccccc1)C1CCS(=O)(=O)C1 (stereo not given) | -1 | / | 4 | / | / | / | / | / | /
Cc1nc(Cl)cc(N/N=C/c2ccc(O)cc2)n1 | 1 | 3 | 3 | 17 | 115 | 112 | / | / | /
Cc1ccccc1NC(=O)C1(NC(=O)c2cccc(N3C(=O)CSC3c3ccccc3)c2)CCCCC1 (stereo not given) | -3 | 0 | 2 | 6 | 103 | 122* | 103 | 1 | 101
